{"source": "ChEMBL document CHEMBL1157962", "about": "“Antifungal azaphilones from the fungus Chaetomium cupreum CC3003” (J Nat Prod, 2006)", "key": {"[1]": {"tested_on": "BC1", "assay": "Cytotoxicity against human BC1 cells", "assay_type": "functional, cell-based"}, "[2]": {"tested_on": "Candida albicans", "assay": "Antifungal activity against Candida albicans by XTT formazan assay", "assay_type": "functional, organism-based", "how_it_was_run": "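Clinical isolate of Candida albicans tested by a modified soluble formazan (XTT) method. Viable cells read as XTT formazan absorbance at 450 nm. IC50 taken in μg/mL.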"}, "[3]": {"tested_on": "KB", "assay": "Cytotoxicity against human KB cells", "assay_type": "functional, cell-based"}, "[4]": {"tested_on": "NCI-H178", "assay": "Cytotoxicity against human […] cells", "assay_type": "functional, cell-based"}}, "note": "Activity calls are given as the source filed them. No cut-off for these calls is given here."}
{"smiles": "CC[C@H](C)/C=C(C)/C=C/C1=CC2=CC3=C(C(C)=O)C(=O)O[C@@]3(C)C(=O)C2=CO1", "values": [{"measurement": "Activity", "setting": "[1]", "value": "inactive"}, {"measurement": "IC50", "setting": "[2]", "value": 24.3, "unit": "mg/L"}, {"measurement": "Activity", "setting": "[3]", "value": "inactive"}, {"measurement": "Activity", "setting": "[4]", "value": "inactive"}]}
{"smiles": "CC[C@H](C)/C=C(C)/C=C/C1=CC2=CC3=C(C(C)=O)C(=O)O[C@@]3(C)[C@H](O)C2=CO1", "note": "[ROTIORINOL A]", "values": [{"measurement": "Activity", "setting": "[1]", "value": "inactive"}, {"measurement": "IC50", "setting": "[2]", "value": 10.5, "unit": "mg/L"}, {"measurement": "Activity", "setting": "[3]", "value": "inactive"}, {"measurement": "Activity", "setting": "[4]", "value": "inactive"}]}
{"smiles": "CC(=O)C1=C2C=C3C=C(/C=C/C(C)=C/[C@@H](C)CCO)OC=C3[C@@H](O)[C@]2(C)OC1=O", "note": "[ROTIORINOL C]", "values": [{"measurement": "Activity", "setting": "[1]", "value": "inactive"}, {"measurement": "IC50", "setting": "[2]", "value": 16.7, "unit": "mg/L"}, {"measurement": "Activity", "setting": "[3]", "value": "inactive"}, {"measurement": "Activity", "setting": "[4]", "value": "inactive"}]}
{"smiles": "CC[C@H](C)/C=C(C)/C=C/C1=CC2=C(Cl)C(=O)[C@@]3(C)OC(=O)C(C(C)=O)=C3C2=CO1", "note": "[RUBROROTIORIN]", "values": [{"measurement": "Activity", "setting": "[1]", "value": "inactive"}, {"measurement": "IC50", "setting": "[2]", "value": 0.6, "unit": "mg/L"}, {"measurement": "Activity", "setting": "[3]", "value": "inactive"}, {"measurement": "Activity", "setting": "[4]", "value": "inactive"}]}
